Data reported in ChEMBL document CHEMBL3414455, “Boronic species as promising inhibitors of the Staphylococcus aureus NorA efflux pump: study of 6-substituted pyridine-3-boronic acid derivatives” (Eur J Med Chem, 2015).
Converted amounts (≈) assume the structure as drawn.

Columns and labels:
[1] = Cytotoxicity against human KB cells assessed as growth inhibition at 10 uM after 72 hrs by MTS assay relative to control; assay type: cell-based; settings: read-out: GI
How it was run: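 KB cells were grown in D-MEM with 10% FCS at 37°C under 5% CO2. Compounds in DMSO (1% final) were added 24 h after plating, and cells were exposed for 72 h. MTS was then added for 3 h and absorbance read at 490 nm. Inhibition = (1 − OD treated/OD DMSO control) × 100, in triplicate. Docetaxel 0.15 nM served as positive control.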

[2] = target: T1, Quinolone resistance protein NorA (Staphylococcus aureus) (UniProt P0A0J7); test: Inhibition of NorA in fluoroquinolone-resistant Staphylococcus aureus 1199B assessed as minimum modulatory concentration require to potentiate 4 ug/ml ciprofloxacin-induced antibacterial activity
T1 sequence (whole entry): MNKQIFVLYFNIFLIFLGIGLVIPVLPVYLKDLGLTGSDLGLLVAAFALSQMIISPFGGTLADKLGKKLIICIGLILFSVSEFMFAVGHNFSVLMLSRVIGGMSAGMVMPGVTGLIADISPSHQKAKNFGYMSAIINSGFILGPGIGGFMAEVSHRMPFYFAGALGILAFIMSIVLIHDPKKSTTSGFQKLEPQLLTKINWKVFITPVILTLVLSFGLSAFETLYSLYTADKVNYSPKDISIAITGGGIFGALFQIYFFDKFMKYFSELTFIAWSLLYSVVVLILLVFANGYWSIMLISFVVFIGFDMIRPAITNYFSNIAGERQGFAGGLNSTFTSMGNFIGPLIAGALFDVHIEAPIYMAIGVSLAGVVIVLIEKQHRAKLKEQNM

[3] = target: T1, Quinolone resistance protein NorA (Staphylococcus aureus); test: Inhibition of NorA in fluoroquinolone-resistant Staphylococcus aureus 1199B assessed as minimum modulatory concentration require to potentiate 2 ug/ml ciprofloxacin-induced antibacterial activity
[4] = target: T1, Quinolone resistance protein NorA (Staphylococcus aureus); test: Inhibition of NorA in fluoroquinolone-resistant Staphylococcus aureus 1199B assessed as minimum modulatory concentration require to potentiate 16 ug/ml norfloxacin-induced antibacterial activity
Staphylococcus aureus [5] = test: Antibacterial activity against fluoroquinolone-resistant Staphylococcus aureus 1199B overexpressing NorA after 24 hrs by two fold microdilution method; assay type: functional
Staphylococcus aureus [6] = test: Antibacterial activity against methicillin-susceptible […] Staphylococcus aureus ATCC 25923 after 24 hrs by two fold microdilution method; assay type: functional; settings: ATCC 25923, 24 h
How it was run: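 Broth microdilution in Mueller-Hinton broth, about 10^6 CFU/mL per well, inoculum from an 18 h culture at 37°C. Compounds were dissolved in DMSO and tested in twofold serial dilutions, top 128 mg/L, or the highest fully soluble level (at least 16 mg/L). MIC is the lowest concentration giving complete growth inhibition after 24 h at 37°C, read at 620 nm and visually, in duplicate.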

[7] = target: ATP-dependent translocase ABCB1 (Homo sapiens, UniProt P08183); test: Inhibition of MDR1 in human NCI-ADR-RES cells assessed as increase in rhodamine-123 uptake at 1 to 100 uM after 1 hr by fluorescence assay; assay type: cell-based
How it was run: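 NCI/ADR-RES cells (P-gp overexpressing) were seeded at 60,000/well in RPMI. After 24 h they were washed with PBS and given compound (100, 10, 1 µM) plus 12.5 µM rhodamine 123 in FCS-free medium for 1 h at 37°C, 5% CO2. Cells were then washed, lysed in 20 mM Tris pH 7.7 with 0.2% SDS, and fluorescence read at 507/528 nm.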

[8] = Cytotoxicity against human KB cells assessed as growth inhibition at 10^-6 M after 72 hrs by MTS assay relative to control; assay type: cell-based; settings: read-out: GI
[9] = target: T1, Quinolone resistance protein NorA (Staphylococcus aureus); test: Inhibition of NorA in fluoroquinolone-resistant Staphylococcus aureus 1199B assessed as increase in ethidium bromide uptake at 20 ug/ml after 20 mins by fluorimetry relative to control
How it was run: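 Mid-log cells (overnight culture diluted 20-fold, 3.5 h, 37°C, 130 rpm) resuspended in Mueller-Hinton broth containing 10 mg/L EtBr, 37°C; compound added at 10 min (final 20 mg/L), fluorescence (ex 530/em 600 nm) followed 20 more min; rise over pre-addition baseline; reserpine 5 and 20 µg/mL positive, 1.6% DMSO negative; two or three experiments.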

[10] = target: T1, Quinolone resistance protein NorA (Staphylococcus aureus); test: Inhibition of NorA in fluoroquinolone-resistant Staphylococcus aureus 1199B assessed as minimum modulatory concentration require to potentiate 2 ug/ml ciprofloxacin-induced antibacterial activity at MMC relative to control
Staphylococcus aureus [11] = test: microbe, parasite or virus in culture; settings: 1199B, 24 h

Compound	inhibition at 72 h, 10 µM [1]	MMC [2]	MMC [3]	MMC [4]	MIC (Staphylococcus aureus [5])	MIC (Staphylococcus aureus [6])	inhibition (INH) [7]	inhibition at 72 h, 1 µM [8]	inhibition [9]	fold change (FC) [10]	MIC (Staphylococcus aureus [11])
OB(O)c1ccc(Oc2ccc(Cl)cc2Cl)nc1	1%	1 µg/mL	56.4 µM	32 µg/mL	128 µg/mL (≈ 451 µM)	–	–	–	–	–	–
CC1(C)S[C@@H]2[C@H](NC(=O)[C@H](N)c3ccccc3)C(=O)N2[C@H]1C(=O)O [AMPICILLIN]	–	–	–	–	–	0.25 µg/mL (≈ 0.715 µM)	–	–	–	–	–
OB(O)c1ccc(OCCCc2ccccc2)nc1	83%	0.5 µg/mL	15.6 µM	8 µg/mL	> 128 µg/mL	> 128 µg/mL	Not Active	9%	43%	4	–
OB(O)c1ccc(Oc2ccccc2)nc1	14%	2 µg/mL	298 µM	128 µg/mL	> 128 µg/mL	> 128 µg/mL	–	–	–	–	–
CCCCCCCOc1ccc(B(O)O)cn1	73%	0.5 µg/mL	33.7 µM	8 µg/mL	> 16 µg/mL	> 16 µg/mL	–	–	–	–	–
OB(O)c1ccc(OCCCCc2ccccc2)nc1	13%	0.25 µg/mL	14.8 µM	8 µg/mL	32 µg/mL (≈ 118 µM)	64 µg/mL (≈ 236 µM)	Not Active	–	42%	4	–
OB(O)c1ccc(OCCCCCc2ccccc2)nc1	60%	2 µg/mL	14 µM	–	16 µg/mL (≈ 56.1 µM)	–	–	6%	–	–	–
OB(O)c1ccc(OCc2ccc(F)cc2)nc1	8%	2 µg/mL	130 µM	64 µg/mL	> 128 µg/mL	> 128 µg/mL	–	–	–	–	–
OB(O)c1ccc(OCc2ccccc2)nc1	–	1 µg/mL	69.8 µM	32 µg/mL	> 128 µg/mL	> 128 µg/mL	–	–	–	4	–
OB(O)c1ccc(OCCc2ccccc2)nc1	28%	1 µg/mL	65.8 µM	16 µg/mL	> 128 µg/mL	> 128 µg/mL	–	–	–	–	–
OB(O)c1cncc(OCc2ccccc2)c1	0%	8 µg/mL	> 128 µg/mL	–	> 128 µg/mL	> 128 µg/mL	–	–	–	–	–
OB(O)c1ccc(OCCCCCCc2ccccc2)nc1	46%	0.5 µg/mL	13.4 µM	–	> 16 µg/mL	> 16 µg/mL	–	–	–	–	–
OB(O)c1ccc(OCc2ccc(Cl)cc2)nc1	33%	1 µg/mL	121 µM	16 µg/mL	128 µg/mL (≈ 486 µM)	≥ 128 µg/mL	–	–	–	–	–
OB(O)c1ccc(OCc2ccc(Cl)c(Cl)c2)nc1	44%	0.125 µg/mL	3.35 µM	–	16 µg/mL (≈ 53.7 µM)	–	–	0%	–	–	–
Cc1cc(B(O)O)cnc1OCc1ccccc1	15%	4 µg/mL	65.8 µM	8 µg/mL	> 128 µg/mL	–	–	–	–	–	–
OB(O)c1ccc(SCc2ccccc2)nc1	8%	0.5 µg/mL	65.3 µM	16 µg/mL	64 µg/mL (≈ 261 µM)	64 µg/mL (≈ 261 µM)	–	–	–	–	–
O=C(O)c1cn(C2CC2)c2cc(N3CCNCC3)c(F)cc2c1=O [CIPROFLOXACIN]	–	–	–	–	8 µg/mL (≈ 24.1 µM)	–	–	–	–	–	0.5 µg/mL (≈ 1.51 µM)
CCCOc1ccc(B(O)O)cn1	0%	4 µg/mL	> 128 µg/mL	> 128 µg/mL	> 128 µg/mL	> 128 µg/mL	–	–	–	–	–
OB(O)c1ccc(NCc2ccccc2)nc1	0%	32 µg/mL	561 µM	–	> 128 µg/mL	> 128 µg/mL	–	–	–	–	–
CCCCCCOc1ccc(B(O)O)cn1	46%	2 µg/mL	71.7 µM	16 µg/mL	> 128 µg/mL	–	–	–	–	–	–
CCCCOc1ccc(B(O)O)cn1	1%	2 µg/mL	328 µM	64 µg/mL	> 128 µg/mL	> 128 µg/mL	–	–	–	–	–
COC(=O)[C@H]1[C@H]2C[C@@H]3c4[nH]c5cc(OC)ccc5c4CCN3C[C@H]2C[C@@H](OC(=O)c2cc(OC)c(OC)c(OC)c2)[C@@H]1OC	–	–	6.57 µM	–	–	–	–	–	–	–	–
COc1cc(COc2ccc(B(O)O)cn2)cc(OC)c1OC	3%	8 µg/mL	–	–	> 128 µg/mL	> 128 µg/mL	–	–	–	–	–
CCCCCCCCCCCCOc1ccc(B(O)O)cn1	13%	> 16 µg/mL	> 16 µg/mL	–	> 16 µg/mL	> 16 µg/mL	–	–	–	–	–
CCn1cc(C(=O)O)c(=O)c2cc(F)c(N3CCNCC3)cc21 [NORFLOXACIN]	–	–	–	–	64 µg/mL (≈ 200 µM)	–	–	–	–	–	–
OB(O)c1ccc(OCCCCCCCc2ccccc2)nc1	62%	0.5 µg/mL	12.8 µM	–	> 16 µg/mL	> 16 µg/mL	–	–	–	–	–
OB(O)c1ccc(OCc2ccc3c(c2)OCO3)nc1	0%	64 µg/mL	–	–	> 128 µg/mL	> 128 µg/mL	–	–	–	–	–
CCCCCOc1ccc(B(O)O)cn1	16%	2 µg/mL	306 µM	64 µg/mL	> 128 µg/mL	> 128 µg/mL	–	–	–	–	–
